ChEMBL document CHEMBL4007396, “New diphenylmethane derivatives as peroxisome proliferator-activated receptor alpha/gamma dual agonists endowed with anti-proliferative effects and mitochondrial activity” (Eur J Med Chem, 2017)
Blank lines part the entries; values can stand above or below the compound they belong to. Active and inactive are the calls of the source. No cut-off for these calls is given here.

Assays:
[1] = molecular target: T1, Bile acid receptor (Homo sapiens) (UniProt Q96RI1); assay: Agonist activity at GAL4-fused human FXR LBD expressed in human HepG2 cells up to 2 uM after 20 hrs by luciferase reporter gene assay; assay type: cell-based
T1 sequence (whole entry): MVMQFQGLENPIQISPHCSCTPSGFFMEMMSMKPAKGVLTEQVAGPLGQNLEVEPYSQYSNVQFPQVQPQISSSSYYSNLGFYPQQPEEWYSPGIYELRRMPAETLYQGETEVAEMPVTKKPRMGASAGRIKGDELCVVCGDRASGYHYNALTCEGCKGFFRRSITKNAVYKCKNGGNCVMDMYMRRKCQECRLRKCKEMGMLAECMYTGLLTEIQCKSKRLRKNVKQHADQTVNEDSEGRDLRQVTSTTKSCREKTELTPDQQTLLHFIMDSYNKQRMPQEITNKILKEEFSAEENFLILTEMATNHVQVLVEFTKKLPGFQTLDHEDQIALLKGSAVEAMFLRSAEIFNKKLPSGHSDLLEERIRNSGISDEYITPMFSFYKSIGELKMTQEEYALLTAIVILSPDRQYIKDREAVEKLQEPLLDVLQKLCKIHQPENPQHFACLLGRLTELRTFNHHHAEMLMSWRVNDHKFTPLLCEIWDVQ
How it was run: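 HepG2 in MEM/10% FBS, calcium-phosphate co-transfection 24 h after seeding with GAL4-FXR-LBD (30 ng), pGAL5TKpGL3 luciferase reporter (100 ng) and pCMVβgal (250 ng); 4 h later, 20 h ligand exposure in triplicate. Luciferase normalized to β-galactosidase (ONPG); efficacy as % of maximal fold induction of chenodeoxycholic acid reference; tested up to 2 μM.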

HepG2 = assay: Cytotoxicity against human HepG2 cells at >2 uM; assay type: cell-based
[2] = molecular target: T2, Peroxisome proliferator-activated receptor alpha (Homo sapiens, UniProt Q07869); assay: Transactivation of GAL4-fused human PPARalpa LBD expressed in human HepG2 cells after 20 hrs by luciferase reporter gene assay; assay type: cell-based
T2 sequence (Q07869 whole entry): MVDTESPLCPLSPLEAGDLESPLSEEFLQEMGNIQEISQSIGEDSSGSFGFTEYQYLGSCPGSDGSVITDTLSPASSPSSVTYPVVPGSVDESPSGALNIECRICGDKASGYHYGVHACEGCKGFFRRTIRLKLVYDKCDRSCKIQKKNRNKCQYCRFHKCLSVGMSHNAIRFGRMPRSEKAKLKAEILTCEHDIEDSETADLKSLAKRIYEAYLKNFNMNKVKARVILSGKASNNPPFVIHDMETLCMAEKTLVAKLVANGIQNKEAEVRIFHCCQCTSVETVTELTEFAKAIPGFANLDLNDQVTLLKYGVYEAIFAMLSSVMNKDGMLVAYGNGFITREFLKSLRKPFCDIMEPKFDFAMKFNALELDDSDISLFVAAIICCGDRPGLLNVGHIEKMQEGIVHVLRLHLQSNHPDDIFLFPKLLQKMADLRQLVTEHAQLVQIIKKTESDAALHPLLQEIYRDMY

[3] = molecular target: T3, Peroxisome proliferator-activated receptor gamma (Homo sapiens, UniProt P37231); assay: Transactivation of GAL4-fused human PPARgamma LBD expressed in human HepG2 cells after 20 hrs by luciferase reporter gene assay; assay type: cell-based
T3 sequence (P37231 whole entry): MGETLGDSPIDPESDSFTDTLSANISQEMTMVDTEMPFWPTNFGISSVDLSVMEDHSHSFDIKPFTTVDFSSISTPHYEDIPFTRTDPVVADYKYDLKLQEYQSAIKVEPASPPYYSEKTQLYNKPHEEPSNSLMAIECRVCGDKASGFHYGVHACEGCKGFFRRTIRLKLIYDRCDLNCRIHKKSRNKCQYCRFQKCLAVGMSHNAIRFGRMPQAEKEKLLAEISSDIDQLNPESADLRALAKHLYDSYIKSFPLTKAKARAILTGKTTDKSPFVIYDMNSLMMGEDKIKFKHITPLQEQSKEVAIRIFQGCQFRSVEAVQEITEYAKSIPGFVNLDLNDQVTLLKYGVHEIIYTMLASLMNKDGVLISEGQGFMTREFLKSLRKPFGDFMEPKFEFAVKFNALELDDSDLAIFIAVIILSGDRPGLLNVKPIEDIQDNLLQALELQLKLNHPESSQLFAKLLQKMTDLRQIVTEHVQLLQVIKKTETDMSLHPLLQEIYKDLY

[4] = molecular target: T4, Peroxisome proliferator-activated receptor alpha (Homo sapiens) (UniProt Q07869); assay: Agonist activity at PPARalpha in human HepG2 cells assessed as increase in CPT1 mRNA level at 1 uM after 24 hrs by RT-PCR method; assay type: cell-based
T4 sequence (whole entry): T2 sequence (Q07869 whole entry)
How it was run: (§1)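 Serum-free HepG2 exposed 24 h to 1 μM test agent (Wy-14,643 reference at 50 μM). RNA extracted from 1x10⁶ cells; TaqMan real-time RT-PCR for CAC, CPT1 or PPARα, normalized to β-actin. Mean ± SD of three independent duplicate experiments; one-way ANOVA with Bonferroni test.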

[5] = molecular target: T4, Peroxisome proliferator-activated receptor alpha (Homo sapiens); assay: Agonist activity at PPARalpha assessed as induction of positive regulatory loop based receptor transcriptional activation by measuring upregulation of PPARalpha mRNA level in human HepG2 cells at 1 uM after 24 hrs by RT-PCR method; assay type: cell-based; how it was run: as §1
HT-29 = assay: Growth inhibition of human HT-29 cells assessed as cell vitality up to 10 uM up to 72 hrs by hemocytometry relative to control; assay type: functional; set-up: scale not given: the % may be the effect or the level left
How it was run: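 Exponentially growing HT-29 colon adenocarcinoma cells (D-MEM, 10% FBS, 37 °C, 5% CO2) exposed to vehicle (DMSO, final <0.1%) or 1, 5 and 10 μM compound in 10% FBS medium for 24, 48 and 72 hs; cells washed, trypsinized and counted by Bürker hemocytometer, three counts per well. Viability relative to vehicle; mean ± SD of three independent experiments in duplicate.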

[6] = molecular target: T5, Peroxisome proliferator-activated receptor gamma (Homo sapiens) (UniProt P37231); assay: Agonist activity at PPARgamma in human HT-29 cells assessed as upregulation of p21waf1/cip1 protein expression at 10 uM after 48 hrs by Western blot method; assay type: cell-based
T5 sequence (whole entry): T3 sequence (P37231 whole entry)
How it was run: (§2)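 HT-29 or HEK293T cells in DMEM/10% FBS treated 48 h with 10 μM compound (DMSO vehicle, final below 0.1%). RIPA lysates (with protease inhibitors), 80 μg protein per lane immunoblotted for p21waf1/cip1 with β-actin loading control; densitometric p21/β-actin ratio, mean ± SD of at least three independent experiments.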

HEK-293T = assay: Effect on p21waf1/cip1 protein expression in HEK293T cells at 10 uM after 48 hrs by Western blot method; assay type: cell-based; details: human; how it was run: as §2
[7] = molecular target: T5, Peroxisome proliferator-activated receptor gamma (Homo sapiens); assay: Agonist activity at PPARgamma in human HT-29 cells harboring APC mutant assessed as inhibition of Wnt/beta-catenin signaling pathway by measuring decrease in c-Myc level at 10 uM treated for 24 hrs by Western blot method; assay type: cell-based
How it was run: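 RIPA lysates, 80 μg protein immunoblotted for c-Myc with β-actin loading control; c-Myc/β-actin densitometry, mean ± SD of at least three independent experiments.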

[8] = molecular target: T4, Peroxisome proliferator-activated receptor alpha (Homo sapiens); assay: Agonist activity at PPARalpha in human HepG2 cells assessed as increase in CAC mRNA level at 1 uM after 24 hrs by RT-PCR method; assay type: cell-based; how it was run: as §1
[9] = molecular target: T4, Peroxisome proliferator-activated receptor alpha (Homo sapiens); assay: Agonist activity at PPARalpha in human HepG2 cells assessed as increase in CAC protein expression level at 1 uM after 48 hrs by Western blot method; assay type: cell-based
How it was run: (§3)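 HepG2 serum-depleted 24 h, then treated 48 h with 1 μM compound (Wy-14,643 at 50 μM as reference). Nitrocellulose immunoblots probed for CAC, CPT1 or PPARα with β-actin loading control, chemiluminescent detection; band densitometry expressed as fold change versus untreated cells; three independent experiments.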

[10] = molecular target: T4, Peroxisome proliferator-activated receptor alpha (Homo sapiens); assay: Agonist activity at PPARalpha in human HepG2 cells assessed as increase in CPT1 protein expression level at 1 uM after 48 hrs by Western blot method; assay type: cell-based; how it was run: as §3
[11] = molecular target: T4, Peroxisome proliferator-activated receptor alpha (Homo sapiens); assay: Agonist activity at PPARalpha assessed as induction of positive regulatory loop based receptor transcriptional activation by measuring upregulation of PPARalpha protein expression level in human HepG2 cells at 1 uM after 48 hrs by Western blot method; assay type: cell-based; how it was run: as §3
[12] = molecular target: T4, Peroxisome proliferator-activated receptor alpha (Homo sapiens); assay: Agonist activity at PPARalpha in human HepG2 cells assessed as increase in mitochondrial mass at 1 uM by CellLight Mitochondria-GFP staining based fluorescent microscopic method relative to control; assay type: cell-based
How it was run: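 Serum-free HepG2 at 60% confluence transduced with Mitochondria-GFP BacMam 2.0 (50 particles/cell) and given 1 μM compound or 50 μM Wy-14,643 for 24 h. Imaged at 20x with GFP filters (ex 485/em 535 nm); separately, SDS/Tris pH 7.5 lysates read at ex 475, em 500-550 nm. Mean ± SD of three experiments, ANOVA/Bonferroni.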

[13] = molecular target: T6, Peroxisome proliferator-activated receptor delta (Homo sapiens, UniProt Q03181); assay: Transactivation of GAL4-fused human PPARdelta LBD expressed in human HepG2 cells after 20 hrs by luciferase reporter gene assay; assay type: cell-based
T6 sequence (Q03181 whole entry): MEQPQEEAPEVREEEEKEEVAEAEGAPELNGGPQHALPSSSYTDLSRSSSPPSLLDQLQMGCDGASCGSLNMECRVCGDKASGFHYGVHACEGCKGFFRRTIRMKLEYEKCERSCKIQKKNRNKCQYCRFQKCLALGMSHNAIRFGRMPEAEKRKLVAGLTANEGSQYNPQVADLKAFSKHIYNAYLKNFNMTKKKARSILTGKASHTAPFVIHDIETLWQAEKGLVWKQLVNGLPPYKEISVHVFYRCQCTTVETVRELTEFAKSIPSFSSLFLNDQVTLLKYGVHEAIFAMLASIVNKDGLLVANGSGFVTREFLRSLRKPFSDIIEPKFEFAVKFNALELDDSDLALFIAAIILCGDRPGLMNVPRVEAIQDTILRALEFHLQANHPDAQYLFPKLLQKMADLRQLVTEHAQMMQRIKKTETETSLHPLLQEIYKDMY
How it was run: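 HepG2 cells seeded 10⁵/well, transfected after 24 h by calcium phosphate with GAL4-PPARδ-LBD (30 ng), pGAL5TKpGL3 luciferase reporter (100 ng) and pCMVβgal (250 ng); 4 h later treated 20 h in triplicate with ligands up to 2 μM. Luciferase in cell extracts normalised to β-galactosidase (ONPG); efficacy as % of maximal fold induction of reference agonist L-165,041; experiments repeated at least twice.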

[14] = molecular target: T2, Peroxisome proliferator-activated receptor alpha; assay: Binding affinity to PPARalpha (unknown origin) assessed as thermodynamic dissociation constant by SPR assay
[15] = molecular target: T3, Peroxisome proliferator-activated receptor gamma; assay: Binding affinity to PPARgamma (unknown origin) assessed as thermodynamic dissociation constant by SPR assay
[16] = molecular target: T6, Peroxisome proliferator-activated receptor delta; assay: Binding affinity to PPARdelta (unknown origin) assessed as thermodynamic dissociation constant by SPR assay; details: read-out: Kd
[17] = molecular target: T2, Peroxisome proliferator-activated receptor alpha; assay: Binding affinity to PPARalpha (unknown origin) assessed as kinetic dissociation constant by SPR assay
[18] = molecular target: T3, Peroxisome proliferator-activated receptor gamma; assay: Binding affinity to PPARgamma (unknown origin) assessed as kinetic dissociation constant by SPR assay
[19] = molecular target: T6, Peroxisome proliferator-activated receptor delta; assay: Binding affinity to PPARdelta (unknown origin) assessed as kinetic dissociation constant by SPR assay

- Activity [1]: inactive
Compound: CCC(CC)(c1ccc(OCc2nc(-c3ccccc3)oc2C)cc1)c1ccc(OC(C)C(=O)O)cc1 (configuration not stated)
- Activity (HepG2): Toxic

Compound: CC(Oc1ccc(Cc2ccc(OCc3coc(-c4ccccc4)n3)cc2)cc1)C(=O)O (configuration not stated)
- Activity [1]: inactive
- Activity (HepG2): Toxic
- EC50 [2]: 39 nM
- EC50 [3]: 290 nM

- Activity [1]: inactive
Compound: CCC(CC)(c1ccc(OCc2coc(-c3ccccc3)n2)cc1)c1ccc(OC(C)C(=O)O)cc1 (configuration not stated)
- Activity (HepG2): Toxic

- Activity [1]: inactive
Compound: CCC(CC)(c1ccc(OCc2coc(-c3c(Cl)cccc3Cl)n2)cc1)c1ccc(OC(C)C(=O)O)cc1 (configuration not stated)
- Activity (HepG2): Toxic

Compound: Cc1oc(-c2ccccc2)nc1COc1ccc(Cc2ccc(OC(C)C(=O)O)cc2)cc1 (configuration not stated)
- Activity [1]: inactive
- Activity (HepG2): Toxic
- EC50 [2]: 100 nM
- EC50 [3]: 290 nM
- Activity [4]: Active
- Activity [5]: Active
- Activity (HT-29): 70%
- Activity [6]: Active
- Activity (HEK-293T): Non-Toxic
- Activity [7]: Active
- Activity [8]: Active
- Activity [9]: Active
- Activity [10]: Active
- Activity [11]: Active
- Activity [12]: 30%

- Activity [1]: inactive
Compound: CCC(CC)(c1ccc(OCc2nc(-c3c(Cl)cccc3Cl)oc2C)cc1)c1ccc(OC(C)C(=O)O)cc1 (configuration not stated)
- Activity (HepG2): Toxic

Compound: CCCc1c(OCCCOc2ccc(OCC(=O)O)cc2)ccc(C(C)=O)c1O
- EC50 [13]: 20 nM
- Kd [14]: Not Active
- Kd [15]: Not Active
- Kd [16]: 76.4 nM
- Kd [17]: Not Active
- Kd [18]: Not Active
- Kd [19]: 0.43 s⁻¹

Compound: CN(CCOc1ccc(CC2SC(=O)NC2=O)cc1)c1ccccn1 (configuration not stated) [ROSIGLITAZONE]
- Kd [14]: Not Active
- Activity (HT-29): 65%
- Kd [17]: Not Active
